The record followed here is PubChem BioAssay AID652250 (Vanderbilt Specialized Chemistry Center, 2013).

Calls of active or inactive are those of the source.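 Rule for the calls: active = compounds leaving under half of the peptide-driven platelet calcium rise; inactive = the rest.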

One assay deals with Proteinase-activated receptor 4 (Homo sapiens) (UniProt Q96RI0). The assay can be described thus: PAR4 antagonists in human platelets, cell-based, single concentration, washed platelets, Fluo4 calcium (AID 652250). The settings on record: PAR4-AP calcium Fluo4 fluorescence. The essentials: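 System: Fluo4-AM-loaded washed human platelets; Probe or stimulus: 80 µM PAR4-AP; Signal: fluorescence at 480/540 nm, 1 s intervals; Replicates: triplicate wells.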
Proteinase-activated receptor 4 (Homo sapiens), sequence (Q96RI0 whole entry, looked up): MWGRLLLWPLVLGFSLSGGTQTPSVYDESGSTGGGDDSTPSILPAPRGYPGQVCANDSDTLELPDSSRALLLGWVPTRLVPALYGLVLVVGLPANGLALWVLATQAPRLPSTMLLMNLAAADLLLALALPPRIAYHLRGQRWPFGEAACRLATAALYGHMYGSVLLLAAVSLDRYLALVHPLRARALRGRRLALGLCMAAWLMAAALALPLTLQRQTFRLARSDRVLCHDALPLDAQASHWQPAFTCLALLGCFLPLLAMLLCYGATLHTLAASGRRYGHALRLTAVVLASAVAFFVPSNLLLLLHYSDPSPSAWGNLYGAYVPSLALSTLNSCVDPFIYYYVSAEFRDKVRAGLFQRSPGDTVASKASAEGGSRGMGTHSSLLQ
For the compound `COc1ccc(-c2cn(Cc3cccc(F)c3)c3ccccc23)cn1`, the IC50 is 3.85 µM. Consider `COc1ccc(-c2cn(Cc3ccccc3)c3ccccc23)cc1`, for which the IC50 is 10 µM.

The same assay, now with this note: PAR4-AP calcium Fluo4 fluorescence, at 10 µM, stronger effect = lower value.
As for `c1ccc(-c2ccn(-c3ccccc3)n2)cc1`, the “% of max PAR4-AP calcium response” value is “inactive”. On to `CC(=O)n1cc(C2C(=O)NN=C2C)c2ccccc21` (centres undefined), for which the “% of max PAR4-AP calcium response” value is “inactive”. The same measure, in the same setting: as for `O=C(CN1CCOCC1)n1c2c(c3ccccc31)CCCC2`, the entry is “inactive”; as for `Clc1ccc(-n2cc(-c3ccccc3)c3c(NCc4ccc5c(c4)OCO5)ncnc32)cc1`, “inactive”; as for `COc1ncc(-c2cn(Cc3ccccc3)c3ccccc23)cn1`, “inactive”. With `Cc1cc(OCCn2cc(C(=S)N3CCOCC3)c3ccccc32)ccc1Cl`, the “% of max PAR4-AP calcium response” value was “inactive”.

On to `CSc1ncnc2c1c(-c1ccccc1)cn2-c1ccc(F)cc1`, for which the “% of max PAR4-AP calcium response” value is “inactive”. With `Cc1c(CCO)c2ccccc2n1-c1ccccc1`, the “% of max PAR4-AP calcium response” value is “inactive”.

In the case of `Cc1ccc2c(c1)c(-c1ccccc1)c(-c1ccccc1)n2CC(O)CN1CCOCC1` (centres undefined), the “% of max PAR4-AP calcium response” value was “inactive”. As for `CC(C)COc1ccc(-c2cn(Cc3ccccc3)c3ccccc23)cc1`, the “% of max PAR4-AP calcium response” value is “inactive”. For the compound `Cc1c(C)n(CC(O)CNCCCO)c2ccccc12` (centres undefined), the “% of max PAR4-AP calcium response” value was “inactive”. For the compound `CCCCN(C)c1ncnc2c1c(-c1ccccc1)cn2-c1cccc(C)c1`, the “% of max PAR4-AP calcium response” value was “inactive”.

With `S=C(c1cn(CCCOc2ccccc2Cl)c2ccccc12)N1CCCC1`, the “% of max PAR4-AP calcium response” value is “inactive”. `O=C(c1cn(CCCOc2ccccc2)c2ccccc12)C(F)(F)F`: the “% of max PAR4-AP calcium response” value was “inactive”. For `Clc1ccccc1CNc1ncnc2c1c(-c1ccccc1)cn2-c1ccccc1`, the “% of max PAR4-AP calcium response” value is “inactive”.

For the compound `CC(C)Oc1ccc(-c2cn(Cc3ccccc3)c3ccccc23)cc1F`, the “% of max PAR4-AP calcium response” value was “inactive”. With `COc1ccc(-n2nc(C(=O)Nc3cccc(C)n3)c3c4ccccc4n(C)c3c2=O)cc1Cl`, the “% of max PAR4-AP calcium response” value is “inactive”.

With `Cc1cc(C)nc(SCC(=O)n2c(C)c(C)c3ccccc32)n1`, the “% of max PAR4-AP calcium response” value was “inactive”. `Cc1ccc(-n2cc(-c3ccccc3)c3c(N4CCCC4)ncnc32)cc1Cl`: the “% of max PAR4-AP calcium response” value is “inactive”. `COc1ccc(Nc2ncnc3c2c(-c2ccccc2)cn3-c2ccc(Br)cc2)cc1OC`: the % of max PAR4-AP calcium response is 38.7%. Take `CN(C)CCNC(=O)Cc1cn(C)c2ccccc12`: the “% of max PAR4-AP calcium response” value was “inactive”.

In the case of `OCCCNc1ncnc2c1c(-c1ccccc1)cn2-c1cccc(Cl)c1`, the “% of max PAR4-AP calcium response” value is “inactive”. Same read-out and setting: the same measure for `CCOc1ncc(-c2cn(Cc3ccccc3)c3ccccc23)cn1`: “inactive”; for `O=C(Cn1cc(C(=O)C(F)(F)F)c2ccccc21)NC1CCCCCC1`: “inactive”; for `FC(F)(F)c1cccc(-n2cc(-c3ccccc3)c3c(NCCN4CCOCC4)ncnc32)c1`: “inactive”. As to `O=C(c1ccn(C(=O)c2cccc(Cl)c2)n1)N1CCOCC1`, the “% of max PAR4-AP calcium response” value is “inactive”. As for `FC(F)(F)Oc1ccc(-c2cn(Cc3ccccc3)c3ccccc23)cc1`, the “% of max PAR4-AP calcium response” value is “inactive”. On to `COc1cc(Nc2ncnc3c2c(-c2ccccc2)cn3-c2ccccc2)cc(OC)c1OC`, for which the “% of max PAR4-AP calcium response” value is “inactive”. Turning to `COc1cc(NS(=O)(=O)c2ccc(NC(=O)c3ccc4c(c3)c(C)c(C)n4C)cc2)ncn1`, the “% of max PAR4-AP calcium response” value was “inactive”. Still for that read-out and setting: as for `CCn1c(COC)c(-c2ccccc2)c2cc([N+](=O)[O-])ccc21`, the entry is “inactive”. As to `CC1CCCCN1C(=O)Cn1cc(C(=O)C(F)(F)F)c2ccccc21` (centres undefined), the “% of max PAR4-AP calcium response” value is “inactive”. As for `COc1ccc2c(c1)c(C(=O)CNc1nccs1)c(C)n2C`, the “% of max PAR4-AP calcium response” value is “inactive”.

As a reminder, the IC50 is the concentration that inhibits the measured activity by half.
